Source: ChEMBL document CHEMBL1123722, “Comparative antitumor studies on platinum(II) and platinum(IV) complexes containing 1,2-diaminocyclohexane” (J Med Chem, 1987)

Experiments:
B16 = test: Antitumor activity against B16 tumor ascite cells implanted ip in BDF1 mice was determined at a dose of 1.6-2 mg/kg; format: functional, organism-based; conditions: Mus musculus
L1210 = test: Antitumor activity against 10E6 L1210 ascites cells implanted ip in CDF1 mice was determined after a dose of 6-10 mg/kg; format: functional, organism-based; conditions: Mus musculus
Outline: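 CDF1 mice implanted with 1 × 10⁶ L1210 ascites cells ip. Complexes were suspended in 0.9% NaCl with a drop of Tween 80 and given ip on day 1 after tumor inoculation. Groups were five treated mice and 10 leukemic controls. Mice were observed daily. Activity is % T/C: median survival time of treated ÷ untreated controls × 100.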

Work on CISPLATIN yielded a T/C (B16) of 167% and a T/C (L1210) of 150%.
